Experimental data: ChEMBL document CHEMBL1124495 (1989)
In brackets after ≈: the same amount, converted by molar mass.

What was measured:
Type in all cases: functional
Enterobacter cloacae = assay: Antibacterial activity carried out in vitro against Enterobacter cloacae VHG 84-39
Escherichia coli [1] = assay: Antibacterial activity carried out in vitro against Escherichia coli MOR 84-20
Staphylococcus aureus [2] = assay: Antibacterial activity carried out in vitro against Staphylococcus aureus VGH 84-47
Escherichia coli [3] = assay: Antibacterial activity carried out in vitro against Escherichia coli ATCC 25922
Escherichia coli [4] = assay: Antibacterial activity carried out in vitro against Escherichia coli #311(MP)
Enterococcus faecalis = assay: Antibacterial activity carried out in vitro against Streptococcus faecalis UCI 85-30
Klebsiella pneumoniae = assay: Antibacterial activity carried out in vitro against Klebsiella pneumoniae CMC 84-31
Staphylococcus aureus [5] = assay: Antibacterial activity carried out in vitro against Staphylococcus aureus K82-26
Staphylococcus aureus [6] = assay: Antibacterial activity carried out in vitro against Staphylococcus aureus Smith(MP)
Staphylococcus aureus [7] = assay: Antibacterial activity carried out in vitro against Staphylococcus aureus ATCC 29213
Pseudomonas aeruginosa = assay: Antibacterial activity carried out in vitro against Pseudomonas aeruginosa K84-16
Serratia marcescens = assay: Antibacterial activity carried out in vitro against Serratia marcescens MOR 84-41
Escherichia coli [8] = assay: Activity was determined after peroral administration against Escherichia coli #311(MP) in mouse protection test; conditions: po
How it was run: (§1)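 CD-1 female mice (20 ± 2 g) infected intraperitoneally with 0.5 mL standardized bacterial suspension: E. coli #311 in trypticase-soy broth, S. aureus Smith in 5% hog gastric mucin. Treated 0.5 h post-infection, oral or subcutaneous, 2-fold dose increments in 0.5 mL 0.2% aqueous agar, five mice per dose. 7-day survival pooled from three tests; ED50 by probit analysis.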

Staphylococcus aureus [9] = assay: Activity was determined after peroral administration against Staphylococcus aureus Smith(MP) in mouse protection test; conditions: po; how it was run: as §1
Escherichia coli [10] = assay: Activity was determined after subcutaneous administration against Escherichia coli #311(MP) in mouse protection test; conditions: sc; how it was run: as §1
Staphylococcus aureus [11] = assay: Activity was determined after subcutaneous administration against Staphylococcus aureus Smith(MP) in mouse protection test; conditions: sc; how it was run: as §1

| Compound | MIC (Enterobacter cloacae) [µg/mL] | MIC (Escherichia coli [1]) [µg/mL] | MIC (Staphylococcus aureus [2]) [µg/mL] | MIC (Escherichia coli [3]) [µg/mL] | MIC (Escherichia coli [4]) [µg/mL] | MIC (Enterococcus faecalis) [µg/mL] | MIC (Klebsiella pneumoniae) [µg/mL] | MIC (Staphylococcus aureus [5]) [µg/mL] | MIC (Staphylococcus aureus [6]) [µg/mL] | MIC (Staphylococcus aureus [7]) [µg/mL] | MIC (Pseudomonas aeruginosa) [µg/mL] | MIC (Serratia marcescens) [µg/mL] | ED50 (Escherichia coli [8]) [mg/kg] | ED50 (Staphylococcus aureus [9]) [mg/kg] | ED50 (Escherichia coli [10]) [mg/kg] | ED50 (Staphylococcus aureus [11]) [mg/kg] |
| --- | --- | --- | --- | --- | --- | --- | --- | --- | --- | --- | --- | --- | --- | --- | --- | --- |
| CCn1cc(C(=O)O)c(=O)c2c(F)c(F)c(N3CCSCC3)c(F)c21 | 8 (≈ 21.5 µM) | 4 (≈ 10.7 µM) | 1 (≈ 2.69 µM) | 4 (≈ 10.7 µM) | 4 (≈ 10.7 µM) | 32 (≈ 85.9 µM) | 8 (≈ 21.5 µM) | 1 (≈ 2.69 µM) | 0.5 (≈ 1.34 µM) | 1 (≈ 2.69 µM) | 64 (≈ 172 µM) | 2 (≈ 5.37 µM) | – | – | – | – |
| CCn1cc(C(=O)O)c(=O)c2c(F)c(F)c(N3CCCC3)c(F)c21 | > 128 | 4 (≈ 11.8 µM) | 0.25 (≈ 0.735 µM) | 2 (≈ 5.88 µM) | 2 (≈ 5.88 µM) | > 128 | > 128 | 0.5 (≈ 1.47 µM) | 0.25 (≈ 0.735 µM) | 0.5 (≈ 1.47 µM) | > 128 | 0.5 (≈ 1.47 µM) | – | – | – | – |
| CCn1cc(C(=O)O)c(=O)c2cc(F)c(N3CCN(C)CC3)cc21 [PEFLOXACIN] | – | – | 0.5 (≈ 1.5 µM) | 0.06 (≈ 0.18 µM) | – | 4 (≈ 12 µM) | 0.25 (≈ 0.75 µM) | 0.5 (≈ 1.5 µM) | 0.25 (≈ 0.75 µM) | 0.5 (≈ 1.5 µM) | 4 (≈ 12 µM) | – | 1.1 | 3.1 | 0.4 | 2 |
| CN1CCN(c2c(F)c(F)c3c(=O)c(C(=O)O)cn(C4CC4)c3c2F)CC1 | 0.06 (≈ 0.157 µM) | 0.06 (≈ 0.157 µM) | 0.5 (≈ 1.31 µM) | 0.015 (≈ 0.0393 µM) | 0.03 (≈ 0.0787 µM) | 4 (≈ 10.5 µM) | 0.06 (≈ 0.157 µM) | 0.5 (≈ 1.31 µM) | 0.25 (≈ 0.656 µM) | 0.5 (≈ 1.31 µM) | 4 (≈ 10.5 µM) | 0.06 (≈ 0.157 µM) | 0.5 | 3.6 | 0.35 | 2.1 |
| CCn1cc(C(=O)O)c(=O)c2c(F)c(F)c(N3CCN(C)CC3)c(F)c21 | 0.5 (≈ 1.35 µM) | 0.25 (≈ 0.677 µM) | 2 (≈ 5.42 µM) | 0.12 (≈ 0.325 µM) | 0.25 (≈ 0.677 µM) | 32 (≈ 86.6 µM) | 0.5 (≈ 1.35 µM) | 2 (≈ 5.42 µM) | 2 (≈ 5.42 µM) | 2 (≈ 5.42 µM) | 32 (≈ 86.6 µM) | 0.25 (≈ 0.677 µM) | – | – | – | – |
| CN1CCN(c2c(F)c(F)c3c(=O)c(C(=O)O)cn(-c4ccc(F)cc4)c3c2F)CC1 | 4 (≈ 9.19 µM) | 2 (≈ 4.59 µM) | 4 (≈ 9.19 µM) | 2 (≈ 4.59 µM) | 1 (≈ 2.3 µM) | 64 (≈ 147 µM) | 2 (≈ 4.59 µM) | 2 (≈ 4.59 µM) | 2 (≈ 4.59 µM) | 2 (≈ 4.59 µM) | 32 (≈ 73.5 µM) | 2 (≈ 4.59 µM) | – | – | – | – |
| O=C(O)c1cn(C2CC2)c2cc(N3CCNCC3)c(F)cc2c1=O [CIPROFLOXACIN] | – | – | 1 (≈ 3.02 µM) | – | – | 2 (≈ 6.04 µM) | 0.03 (≈ 0.0905 µM) | 0.5 (≈ 1.51 µM) | 0.12 (≈ 0.362 µM) | 1 (≈ 3.02 µM) | – | 0.008 (≈ 0.0241 µM) | – | – | – | – |

The next lines start with results.

| MIC (Enterobacter cloacae) [µg/mL] | MIC (Escherichia coli [1]) [µg/mL] | MIC (Staphylococcus aureus [2]) [µg/mL] | MIC (Escherichia coli [3]) [µg/mL] | MIC (Escherichia coli [4]) [µg/mL] | MIC (Enterococcus faecalis) [µg/mL] | MIC (Klebsiella pneumoniae) [µg/mL] | MIC (Staphylococcus aureus [5]) [µg/mL] | MIC (Staphylococcus aureus [6]) [µg/mL] | MIC (Staphylococcus aureus [7]) [µg/mL] | MIC (Pseudomonas aeruginosa) [µg/mL] | MIC (Serratia marcescens) [µg/mL] | Compound | ED50 (Escherichia coli [8]) [mg/kg] | ED50 (Staphylococcus aureus [9]) [mg/kg] | ED50 (Escherichia coli [10]) [mg/kg] | ED50 (Staphylococcus aureus [11]) [mg/kg] |
| --- | --- | --- | --- | --- | --- | --- | --- | --- | --- | --- | --- | --- | --- | --- | --- | --- |
| > 128 | > 128 | 128 (≈ 359 µM) | > 128 | > 128 | > 128 | > 128 | 32 (≈ 89.8 µM) | 64 (≈ 180 µM) | 128 (≈ 359 µM) | > 128 | > 128 | CCn1cc(C(=O)O)c(=O)c2c(N3CCOCC3)c(F)c(F)c(F)c21 | – | – | – | – |
| 8 (≈ 20.9 µM) | 4 (≈ 10.4 µM) | 32 (≈ 83.5 µM) | 4 (≈ 10.4 µM) | 4 (≈ 10.4 µM) | > 128 | 8 (≈ 20.9 µM) | 16 (≈ 41.7 µM) | 32 (≈ 83.5 µM) | 64 (≈ 167 µM) | > 128 | 4 (≈ 10.4 µM) | CC(C)n1cc(C(=O)O)c(=O)c2c(F)c(F)c(N3CCN(C)CC3)c(F)c21 | – | – | – | – |
| 4 (≈ 11.2 µM) | 4 (≈ 11.2 µM) | 1 (≈ 2.81 µM) | 4 (≈ 11.2 µM) | 2 (≈ 5.61 µM) | 32 (≈ 89.8 µM) | 4 (≈ 11.2 µM) | 1 (≈ 2.81 µM) | 1 (≈ 2.81 µM) | 1 (≈ 2.81 µM) | 64 (≈ 180 µM) | 1 (≈ 2.81 µM) | CCn1cc(C(=O)O)c(=O)c2c(F)c(F)c(N3CCOCC3)c(F)c21 | – | – | – | – |
| 0.25 (≈ 0.712 µM) | 0.12 (≈ 0.342 µM) | 0.5 (≈ 1.42 µM) | 0.06 (≈ 0.171 µM) | 0.06 (≈ 0.171 µM) | 8 (≈ 22.8 µM) | 0.25 (≈ 0.712 µM) | 0.5 (≈ 1.42 µM) | 0.5 (≈ 1.42 µM) | 0.5 (≈ 1.42 µM) | 4 (≈ 11.4 µM) | 0.12 (≈ 0.342 µM) | CCn1cc(C(=O)O)c(=O)c2cc(F)c(N3CCN(C)CC3)c(F)c21 | – | – | – | – |
| > 128 | > 128 | 8 (≈ 20.4 µM) | > 128 | 128 (≈ 327 µM) | > 128 | > 128 | 8 (≈ 20.4 µM) | 128 (≈ 327 µM) | > 128 | > 128 | > 128 | CCn1cc(C(=O)O)c(=O)c2c(N3CCCC3)c(F)c(N3CCCC3)c(F)c21 | – | – | – | – |
| > 128 | > 128 | > 128 | > 128 | > 128 | > 128 | > 128 | > 128 | > 128 | > 128 | > 128 | > 128 | CCn1cc(C(=O)O)c(=O)c2c(N3CCN(C)CC3)c(F)c(F)c(F)c21 | – | – | – | – |
